Calls of active or inactive are those of the source. No cut-off for these calls is given here.
Tests used:
[1] = biological target: 5-hydroxytryptamine receptor 4 (Cavia porcellus, UniProt O70528); experiment: Displacement of [3H]GR113808 from 5-HT4R in guinea pig brain membranes incubated for 30 mins by radioligand binding assay; type: cell membranes, Membrane
Mus musculus [2] = experiment: Toxicity in NMRI mouse assessed as induction of hyperactivity at 2 mg/kg, ip; type: organism-based; design: dose 2 mg/kg, route intraperitoneal; settings: in vivo
In short: (§1)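 Behavioural and neurological changes scored by standardized observation at 30 min, 3 h and 24 h against controls.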

Mus musculus [3] = experiment: Toxicity in NMRI mouse assessed as induction of exophtalmy at 2 mg/kg, ip; type: organism-based; design: dose 2 mg/kg, route intraperitoneal; settings: in vivo; in short: as §1
Mus musculus [4] = experiment: Toxicity in NMRI mouse assessed as induction of irritability at 2 mg/kg, ip; type: organism-based; design: dose 2 mg/kg, route intraperitoneal; settings: in vivo; in short: as §1
[5] = biological target: Cholinesterase (Equus caballus) (UniProt P81908); experiment: Inhibition of equine serum BuChE at 10 uM pre-incubated for 5 mins before butyrylthiocholine iodide substrate by Ellman' method
In short: (§2)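 Ellman assay in 96-well format: 0.3 mM DTNB in phosphate buffer pH 7.4, compound in DMSO, and enzyme (human erythrocyte AChE or equine serum BuChE, 0.05 U final) preincubated 5 min at 25 °C. Started with 10 mM acetyl- or butyrylthiocholine iodide; A412 followed every minute for 10 min, substrate-free blank.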

[6] = biological target: 5-hydroxytryptamine receptor 4 (Homo sapiens) (UniProt Q13639); experiment: Displacement of [3H]GR113808 from human 5-HT4R at 1 uM by radioligand binding assay
In short: (§3)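 Recombinant human 5-HT4 membranes, 2.5 μg protein, incubated in duplicate with 0.2 nM [3H]GR113808 in 25 mM Tris pH 7.4 for 60 min at 25 °C, with or without drug at 10−6 or 10−8 M. Filtered on PEI-presoaked GF/C filters, washed with ice-cold buffer. Nonspecific binding with 30 μM serotonin. Read-out is % inhibition of binding.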

[7] = biological target: 5-hydroxytryptamine receptor 4 (Homo sapiens) (UniProt Q13639); experiment: Displacement of [3H]GR113808 from human 5-HT4R at 10 nM by radioligand binding assay; in short: as §3
[8] = biological target: 5-hydroxytryptamine receptor 4 (Homo sapiens) (UniProt Q13639); experiment: Agonist activity at HA-tagged 5-HT4R (unknown origin) expressed in COS7 cells assessed as cAMP accumulation by HTRF assay; type: functional, cell-based; design: concentration or dose not given beside the values; settings: COS-7
Cholinesterase = Cholinesterase (Equus caballus, UniProt P81908); experiment: Inhibition of equine serum BuChE pre-incubated for 5 mins before butyrylthiocholine iodide substrate by Ellman' method; in short: as §2
Acetylcholinesterase [9] = biological target: T1, Acetylcholinesterase (Homo sapiens, UniProt P22303); experiment: Inhibition of human erythrocyte AChE pre-incubated for 5 mins before acetylthiocholine iodide substrate by Ellman' method
Mus musculus [10] = experiment: Antiamnesic activity in NMRI mouse assessed as reversal of scopolamine-induced spontaneous alteration deficit at 0.1 mg/kg, ip co-administered with 0.3 mg/kg DPZ by Y maze test; type: functional, organism-based
In short: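 Scopolamine 0.5 mg/kg given SC 30 min before the Y-maze test. The reference combination was 0.1 mg/kg IP (30 min before) plus DPZ 0.3 mg/kg SC (20 min before), in 0.9% NaCl vehicle. Percent spontaneous alternation = actual/(total arm entries − 2) × 100. Mean ± SD, n = 10–12, univariate t test versus 50%.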

Mus musculus [11] = experiment: Toxicity in NMRI mouse assessed as induction of hypoactivity at 10 mg/kg, ip; type: organism-based; design: dose 10 mg/kg, route intraperitoneal; settings: in vivo
In short: (§4)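 Mice in groups of four received graded IP doses of […]. Behavioural and neurological changes (hypo- or hyperactivity, ataxia, tremors, convulsion, etc.) were scored by standardized observation at 30 min, 3 h and 24 h against controls.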

Mus musculus [12] = experiment: Toxicity in NMRI mouse assessed as induction of ataxia at 10 mg/kg, ip; type: organism-based; design: dose 10 mg/kg, route intraperitoneal; settings: in vivo; in short: as §4
Mus musculus [13] = experiment: Toxicity in NMRI mouse assessed as induction of sleep at 10 mg/kg, ip; type: organism-based; design: dose 10 mg/kg, route intraperitoneal; settings: in vivo; in short: as §4
Mus musculus [14] = experiment: Toxicity in NMRI mouse assessed as effect on spontaneous locomotor activity at 10 mg/kg, ip dosed 30 mins before placing mouse in actimeter; type: organism-based; design: dose 10 mg/kg, route intraperitoneal; settings: in vivo, 0.5 h
In short: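 Adult male NMRI mice were dosed IP 30 min before being placed individually in an infrared actimeter. Beam interruptions were counted over 30 min. Mean ± SD, n = 9–10, SNK test versus NaCl.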

Mus musculus [15] = experiment: Antiamnesic activity in NMRI mouse assessed as reversal of scopolamine-induced spontaneous alteration deficit at 0.3 mg/kg, ip by Y maze test; type: functional, organism-based; design: dose 0.3 mg/kg
In short: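 Male NMRI mice, 3 months old, 35−40 g. Scopolamine 0.5 mg/kg SC 30 min before the Y-maze test; test drug in 0.9% NaCl IP 30 min before. Spontaneous alternation = actual/possible alternations (total arm entries minus two) × 100. n = 10−12. Compared with 50% by univariate t test.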

Mus musculus [16] = experiment: Antidepressant-like activity in NMRI mouse assessed as reduction in immobility time at 0.3 mg/kg, ip administered 30 mins before test; type: functional, organism-based; design: dose 0.3 mg/kg
In short: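 Male NMRI mice given drug in 0.9% NaCl IP 30 min before the test, not pretested. Each mouse swam 6 min in a 12 cm diameter cylinder, water 13 cm deep at 23−24 °C. Immobility was scored over the last 4 min. n = 10−12, SNK test versus NaCl.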

[17] = biological target: 5-hydroxytryptamine receptor 4 (Homo sapiens) (UniProt Q13639); experiment: Activity at 5-HT4R (unknown origin) expressed in COS7 cells assessed as increase in sAPPalpha release relative to 5-HT; type: cell-based; settings: COS-7
Mus musculus [18] = experiment: Increase in sAPPalpha level in C57BL/6 mouse CSF at 1 mg/kg, ip measured after 90 mins by ELISA method; type: functional, organism-based; design: dose 1 mg/kg
In short: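 Wild-type C57BL/6 mice, 2 months old, n = 7/group. Single IP injection of vehicle (0.9% NaCl, 0.2% DMSO) or drug. After 90 min, CSF was taken from the cisterna magna under anesthesia, frozen at −80 °C and heated at 60 °C for 5 min. sAPPα measured by mouse/rat ELISA read at 620/450 nm. Unpaired t test.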

[19] = Toxicity in ip dosed NMRI mouse; type: organism-based; settings: in vivo
Mus musculus [20] = experiment: Toxicity in NMRI mouse assessed as toxic symptoms at 1 to 10 mg/kg, ip; type: organism-based; design: dose 1-10 mg/kg, route intraperitoneal; settings: in vivo; in short: as §4
Mus musculus [21] = experiment: Toxicity in NMRI mouse assessed as induction of hypoactivity at 100 mg/kg, ip; type: organism-based; design: dose 100 mg/kg, route intraperitoneal; settings: in vivo; in short: as §4
Mus musculus [22] = experiment: Toxicity in NMRI mouse assessed as induction of passivity at 100 mg/kg, ip; type: organism-based; design: dose 100 mg/kg, route intraperitoneal; settings: in vivo; in short: as §4
Acetylcholinesterase [23] = biological target: T1, Acetylcholinesterase; experiment: Inhibition of human erythrocyte AChE at 10 uM pre-incubated for 5 mins before acetylthiocholine iodide substrate by Ellman' method; in short: as §2
Mus musculus [24] = experiment: Antiamnesic activity in NMRI mouse assessed as reversal of scopolamine-induced spontaneous alteration deficit at 1 mg/kg, ip by Y maze test; type: functional, organism-based; design: dose 1 mg/kg

Chain of 5-hydroxytryptamine receptor 4 (Homo sapiens) (Q13639 whole entry): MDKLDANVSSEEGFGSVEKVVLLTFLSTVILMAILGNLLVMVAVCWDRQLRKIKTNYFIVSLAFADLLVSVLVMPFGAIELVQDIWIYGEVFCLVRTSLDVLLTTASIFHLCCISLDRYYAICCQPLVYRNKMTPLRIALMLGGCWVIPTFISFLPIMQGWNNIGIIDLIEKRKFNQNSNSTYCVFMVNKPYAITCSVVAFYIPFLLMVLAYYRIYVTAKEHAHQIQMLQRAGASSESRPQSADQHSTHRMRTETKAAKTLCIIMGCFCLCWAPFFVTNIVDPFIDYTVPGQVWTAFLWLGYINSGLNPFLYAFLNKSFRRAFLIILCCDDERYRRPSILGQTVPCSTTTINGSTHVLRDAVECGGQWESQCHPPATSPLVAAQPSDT
Chain of 5-hydroxytryptamine receptor 4 (O70528 whole entry): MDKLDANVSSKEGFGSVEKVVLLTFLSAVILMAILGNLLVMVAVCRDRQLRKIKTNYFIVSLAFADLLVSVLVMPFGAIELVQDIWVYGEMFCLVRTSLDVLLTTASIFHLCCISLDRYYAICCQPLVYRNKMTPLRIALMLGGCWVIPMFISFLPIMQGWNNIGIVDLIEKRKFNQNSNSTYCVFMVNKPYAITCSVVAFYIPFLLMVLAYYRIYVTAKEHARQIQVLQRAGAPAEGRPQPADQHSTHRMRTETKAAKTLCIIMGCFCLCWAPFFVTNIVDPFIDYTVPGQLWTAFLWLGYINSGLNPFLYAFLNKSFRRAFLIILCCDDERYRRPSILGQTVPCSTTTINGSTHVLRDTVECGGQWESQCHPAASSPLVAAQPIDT
T1 sequence (P22303 whole entry): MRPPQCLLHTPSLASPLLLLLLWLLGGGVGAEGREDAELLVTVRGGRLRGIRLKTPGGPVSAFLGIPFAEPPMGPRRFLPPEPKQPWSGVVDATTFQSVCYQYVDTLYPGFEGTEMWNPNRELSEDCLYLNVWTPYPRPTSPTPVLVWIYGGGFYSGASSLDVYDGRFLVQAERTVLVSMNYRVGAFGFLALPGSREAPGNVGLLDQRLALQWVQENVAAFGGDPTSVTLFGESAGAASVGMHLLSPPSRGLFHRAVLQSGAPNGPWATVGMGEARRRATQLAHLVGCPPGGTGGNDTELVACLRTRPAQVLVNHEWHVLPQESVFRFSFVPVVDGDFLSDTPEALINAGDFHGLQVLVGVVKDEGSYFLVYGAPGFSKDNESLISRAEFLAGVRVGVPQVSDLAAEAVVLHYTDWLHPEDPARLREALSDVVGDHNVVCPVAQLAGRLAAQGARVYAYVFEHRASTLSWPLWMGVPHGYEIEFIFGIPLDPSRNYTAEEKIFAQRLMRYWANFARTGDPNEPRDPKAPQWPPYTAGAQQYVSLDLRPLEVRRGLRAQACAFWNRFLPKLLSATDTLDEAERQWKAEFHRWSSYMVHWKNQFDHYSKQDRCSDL
Chain of Cholinesterase (Equus caballus) (P81908 whole entry): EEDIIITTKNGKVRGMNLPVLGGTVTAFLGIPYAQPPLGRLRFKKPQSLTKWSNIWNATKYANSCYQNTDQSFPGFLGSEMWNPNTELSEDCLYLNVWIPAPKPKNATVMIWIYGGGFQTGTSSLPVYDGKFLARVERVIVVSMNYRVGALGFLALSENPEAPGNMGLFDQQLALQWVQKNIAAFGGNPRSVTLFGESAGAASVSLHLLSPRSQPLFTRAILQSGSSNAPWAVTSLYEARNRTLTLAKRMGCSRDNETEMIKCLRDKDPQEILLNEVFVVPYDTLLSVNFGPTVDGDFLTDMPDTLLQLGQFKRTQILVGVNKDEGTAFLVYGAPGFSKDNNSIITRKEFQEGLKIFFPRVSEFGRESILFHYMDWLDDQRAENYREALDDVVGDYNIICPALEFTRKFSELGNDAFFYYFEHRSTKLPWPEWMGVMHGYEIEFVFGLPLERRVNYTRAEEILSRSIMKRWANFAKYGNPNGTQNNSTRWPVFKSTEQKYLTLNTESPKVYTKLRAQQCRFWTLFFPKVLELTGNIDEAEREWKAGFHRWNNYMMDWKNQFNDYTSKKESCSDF
Chain of Cholinesterase (P81908 whole entry): as above

COc1cc(N)c(Cl)cc1/C(CCC1CCN(CC2CCCCC2)CC1)=N/O
Ki [1]: 193 nM

CC(N)Cc1ccccc1 (stereo not given) [AMPHETAMINE]
Activity (Mus musculus [2]): Toxic
Activity (Mus musculus [3]): Toxic
Activity (Mus musculus [4]): Toxic

COc1cc(N)c(Cl)cc1C(=O)CCC1CCN(CC2CCNCC2)CC1
inhibition [5]: 26%
inhibition [6]: 100%
inhibition [7]: 69%
Activity [8]: 20%

COc1cc(N)c(Cl)cc1C(=O)OCC1CCN(CC2CCCCC2)CC1
IC50 (Cholinesterase): 4100 nM

COc1cc(N)c(Cl)cc1C(=O)CCC1CCN(Cc2cccnc2)CC1
IC50 (Acetylcholinesterase [9]): 45 nM
IC50 (Cholinesterase): 9160 nM
Ki [1]: 20.4 nM

COc1cc(N)c(Cl)cc1C(=O)CCC1CCN(CC2CCCCC2C)CC1 (stereo not given)
IC50 (Cholinesterase): 4340 nM

COc1cc(N)c(Cl)cc1C(=O)CCC1CCN(CC2CCCCCC2)CC1
IC50 (Cholinesterase): 4000 nM
inhibition [6]: 99%
inhibition [7]: 46%
Activity [8]: 58%

COc1cc(N)c(Cl)cc1C(O)CCC1CCN(CC2CCCCC2)CC1 (stereo not given)
IC50 (Acetylcholinesterase [9]): 1030 nM
IC50 (Cholinesterase): 3640 nM
Ki [1]: 122 nM

CCCCN1CCC(CCC(=O)c2cc(Cl)c(N)cc2OC)CC1
IC50 (Acetylcholinesterase [9]): 403 nM
Ki [1]: 9.3 nM
Activity (Mus musculus [10]): Active

CN(C)CCCN1c2ccccc2Sc2ccc(Cl)cc21 [CHLORPROMAZINE]
Activity (Mus musculus [11]): Toxic
Activity (Mus musculus [12]): Toxic
Activity (Mus musculus [13]): Toxic

COc1cc(N)c(Cl)cc1C(=O)CCC1CCN(CC2CCCC2)CC1
IC50 (Cholinesterase): 6910 nM
inhibition [6]: 100%
inhibition [7]: 58%
Activity [8]: 48%

COc1cc(N)c(Cl)cc1C(=O)CCC1CCN(CC2CCC2)CC1
inhibition [5]: 47%

COc1cc(N)c(Cl)cc1C(=O)CCC1CCN(CC2CCCCC2)CC1
IC50 (Cholinesterase): 3530 nM
inhibition [6]: 100%
inhibition [7]: 73%
Activity [8]: 48.3%
Activity (Mus musculus [14]): Non-toxic
Activity (Mus musculus [15]): Active
Activity (Mus musculus [16]): Active
Emax [17]: 22.5%
Activity (Mus musculus [18]): Active
LD50 [19]: 75 mg/kg
Activity (Mus musculus [20]): Non-toxic
Activity (Mus musculus [21]): Toxic
Activity (Mus musculus [22]): Toxic

CO/N=C(\CCC1CCN(CC2CCCCC2)CC1)c1cc(Cl)c(N)cc1OC
inhibition (Acetylcholinesterase [23]): 33%
IC50 (Cholinesterase): 7420 nM

COc1cc(N)c(Cl)cc1C(=O)CCC1CCN(Cc2ccccc2)CC1
IC50 (Acetylcholinesterase [9]): 8.5 nM
IC50 (Cholinesterase): 1830 nM
Ki [1]: 14.3 nM
inhibition [6]: 100%
inhibition [7]: 41%
Activity [8]: 65%

COc1cc(N)c(Cl)cc1C(=O)CCC1CCN(CCC2CCCCC2)CC1
IC50 (Cholinesterase): 6340 nM

COc1cc(N)c(Cl)cc1C(=O)CCC1CCN(Cc2ccncc2)CC1
IC50 (Acetylcholinesterase [9]): 121 nM
inhibition [5]: 46%
Ki [1]: 20.6 nM

COc1cc(N)c(Cl)cc1C(=O)CCC1CCN(CC2CC2)CC1
IC50 (Cholinesterase): 6600 nM

COc1cc(N)c(Cl)cc1C(=O)NCC1CCN(CC2CCCCC2)CC1
inhibition (Acetylcholinesterase [23]): 45%
Ki [1]: 2.25 nM

COc1cc2c(cc1OC)C(=O)C(CC1CCN(Cc3ccccc3)CC1)C2 (stereo not given)
Activity (Mus musculus [24]): Active
